Measured values taken from ChEMBL document CHEMBL4689842, “EUbOPEN Chemogenomics Library wave 1” (2021).

Test system: U2OS
Assay: Multiplex assay against U2OS
Format: toxicity, cell-based
Settings: human
How it was run: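 Live cells carried four stains from seeding: Hoechst33342, BioTracker Green Microtubule Cytoskeleton Dye, MitoTracker Red and Annexin V Alexa Fluor 680. They were imaged on a CQ1 microscope at 37°C and 5% CO2 after compound addition. Using CellPathfinder machine-learning gating, cells were split into Hoechst high-intensity objects or normal cells, normal cells into healthy, pyknosed or fragmented nuclei, and pyknosed cells into mitotic or apoptotic; tubulin, mitochondrial-mass and membrane-permeability phenotypes are per cents of healthy-nucleus cells.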

[1] = 12 h, 1 µM, compound concentration 1 uM, replicate 1
[2] = 12 h, 1 µM, compound concentration 1 uM, replicate 2
[3] = 12 h, 10 µM, compound concentration 10 uM, replicate 1
[4] = 12 h, 10 µM, compound concentration 10 uM, replicate 2
[5] = 24 h, 1 µM, compound concentration 1 uM, replicate 1
[6] = 24 h, 1 µM, compound concentration 1 uM, replicate 2
[7] = 24 h, 10 µM, compound concentration 10 uM, replicate 1
[8] = 24 h, 10 µM, compound concentration 10 uM, replicate 2
[9] = 48 h, 1 µM, compound concentration 1 uM, replicate 1
[10] = 48 h, 1 µM, compound concentration 1 uM, replicate 2
[11] = 48 h, 10 µM, compound concentration 10 uM, replicate 1
[12] = 48 h, 10 µM, compound concentration 10 uM, replicate 2

## O=c1cc(N2CCOCC2)oc2c(-c3cccc4c3sc3ccccc34)cccc12
[1]
  Population Apoptotic (%): 35%
  Population Fragmented Nuclei (%): 12%
  Population Healthy Nuclei (%): 76%
  Population Hoechst High Intensity Objects (%): 7%
  Population Membrane Permeable-Phenotype (%): 2%
  Population Mitochondria Different-Phenotype (%): 10%
  Population Mitotic Cells (%): 65%
  Population Normal (%): 92%
  Population Pyknosed Nuclei (%): 11%
  Population Tubulin-Different-Phenotype (%): 10%
  Total Cell Count: 120
[2]
  Population Apoptotic (%): 100%
  Population Fragmented Nuclei (%): 15%
  Population Healthy Nuclei (%): 77%
  Population Hoechst High Intensity Objects (%): 10%
  Population Mitochondria Different-Phenotype (%): 6%
  Population Mitotic Cells (%): 0%
  Population Normal (%): 90%
  Population Pyknosed Nuclei (%): 6%
  Population Tubulin-Different-Phenotype (%): 14%
  Total Cell Count: 79
[3]
  Population Apoptotic (%): 52%
  Population Fragmented Nuclei (%): 20%
  Population Healthy Nuclei (%): 47%
  Population Hoechst High Intensity Objects (%): 4%
  Population Membrane Permeable-Phenotype (%): 24%
  Population Mitochondria Different-Phenotype (%): 73%
  Population Mitotic Cells (%): 47%
  Population Normal (%): 95%
  Population Pyknosed Nuclei (%): 32%
  Population Tubulin-Different-Phenotype (%): 100%
  Total Cell Count: 190
[4]
  Population Apoptotic (%): 31%
  Population Fragmented Nuclei (%): 19%
  Population Healthy Nuclei (%): 45%
  Population Hoechst High Intensity Objects (%): 16%
  Population Membrane Permeable-Phenotype (%): 23%
  Population Mitochondria Different-Phenotype (%): 90%
  Population Mitotic Cells (%): 68%
  Population Normal (%): 83%
  Population Pyknosed Nuclei (%): 34%
  Population Tubulin-Different-Phenotype (%): 95%
  Total Cell Count: 70
[5]
  Population Apoptotic (%): 25%
  Population Fragmented Nuclei (%): 14%
  Population Healthy Nuclei (%): 74%
  Population Hoechst High Intensity Objects (%): 7%
  Population Membrane Permeable-Phenotype (%): 4%
  Population Mitochondria Different-Phenotype (%): 7%
  Population Mitotic Cells (%): 75%
  Population Normal (%): 92%
  Population Pyknosed Nuclei (%): 10%
  Population Tubulin-Different-Phenotype (%): 7%
  Total Cell Count: 118
[6]
  Population Apoptotic (%): 60%
  Population Fragmented Nuclei (%): 11%
  Population Healthy Nuclei (%): 82%
  Population Hoechst High Intensity Objects (%): 6%
  Population Membrane Permeable-Phenotype (%): 9%
  Population Mitochondria Different-Phenotype (%): 9%
  Population Mitotic Cells (%): 40%
  Population Normal (%): 93%
  Population Pyknosed Nuclei (%): 6%
  Population Tubulin-Different-Phenotype (%): 15%
  Total Cell Count: 86
[7]
  Population Apoptotic (%): 60%
  Population Fragmented Nuclei (%): 16%
  Population Healthy Nuclei (%): 27%
  Population Hoechst High Intensity Objects (%): 7%
  Population Membrane Permeable-Phenotype (%): 22%
  Population Mitochondria Different-Phenotype (%): 93%
  Population Mitotic Cells (%): 40%
  Population Normal (%): 92%
  Population Pyknosed Nuclei (%): 55%
  Population Tubulin-Different-Phenotype (%): 97%
  Total Cell Count: 242
[8]
  Population Apoptotic (%): 66%
  Population Fragmented Nuclei (%): 14%
  Population Healthy Nuclei (%): 21%
  Population Hoechst High Intensity Objects (%): 6%
  Population Membrane Permeable-Phenotype (%): 50%
  Population Mitochondria Different-Phenotype (%): 70%
  Population Mitotic Cells (%): 33%
  Population Normal (%): 94%
  Population Pyknosed Nuclei (%): 63%
  Population Tubulin-Different-Phenotype (%): 70%
  Total Cell Count: 86
[9]
  Population Apoptotic (%): 43%
  Population Fragmented Nuclei (%): 7%
  Population Hoechst High Intensity Objects (%): 5%
  Population Membrane Permeable-Phenotype (%): 3%
  Population Mitochondria Different-Phenotype (%): 8%
  Population Mitotic Cells (%): 56%
  Population Normal (%): 94%
  Population Pyknosed Nuclei (%): 18%
  Population Tubulin-Different-Phenotype (%): 9%
  Total Cell Count: 127
[10]
  Population Apoptotic (%): 18%
  Population Fragmented Nuclei (%): 16%
  Population Healthy Nuclei (%): 73%
  Population Hoechst High Intensity Objects (%): 4%
  Population Membrane Permeable-Phenotype (%): 12%
  Population Mitochondria Different-Phenotype (%): 12%
  Population Mitotic Cells (%): 81%
  Population Normal (%): 95%
  Population Pyknosed Nuclei (%): 9%
  Population Tubulin-Different-Phenotype (%): 18%
  Total Cell Count: 103
[11]
  Population Apoptotic (%): 81%
  Population Fragmented Nuclei (%): 30%
  Population Healthy Nuclei (%): 5%
  Population Hoechst High Intensity Objects (%): 13%
  Population Membrane Permeable-Phenotype (%): 55%
  Population Mitochondria Different-Phenotype (%): 88%
  Population Mitotic Cells (%): 19%
  Population Normal (%): 86%
  Population Pyknosed Nuclei (%): 63%
  Population Tubulin-Different-Phenotype (%): 77%
  Total Cell Count: 305
[12]
  Population Apoptotic (%): 80%
  Population Fragmented Nuclei (%): 22%
  Population Healthy Nuclei (%): 25%
  Population Hoechst High Intensity Objects (%): 12%
  Population Membrane Permeable-Phenotype (%): 50%
  Population Mitochondria Different-Phenotype (%): 83%
  Population Mitotic Cells (%): 20%
  Population Normal (%): 87%
  Population Pyknosed Nuclei (%): 52%
  Population Tubulin-Different-Phenotype (%): 58%
  Total Cell Count: 116

## O=c1[nH]c2ccccc2n1C1CCN(Cc2ccc(-c3[nH]c4cc5ncnc5cc4nc3-c3ccccc3)cc2)CC1
[1]
  Population Apoptotic (%): 44%
  Population Fragmented Nuclei (%): 6%
  Population Healthy Nuclei (%): 87%
  Population Hoechst High Intensity Objects (%): 5%
  Population Membrane Permeable-Phenotype (%): 37%
  Population Mitochondria Different-Phenotype (%): 11%
  Population Mitotic Cells (%): 55%
  Population Normal (%): 94%
  Population Pyknosed Nuclei (%): 5%
  Population Tubulin-Different-Phenotype (%): 24%
  Total Cell Count: 162
[2]
  Population Apoptotic (%): 37%
  Population Fragmented Nuclei (%): 7%
  Population Healthy Nuclei (%): 85%
  Population Hoechst High Intensity Objects (%): 8%
  Population Membrane Permeable-Phenotype (%): 25%
  Population Mitochondria Different-Phenotype (%): 16%
  Population Mitotic Cells (%): 62%
  Population Normal (%): 91%
  Population Pyknosed Nuclei (%): 7%
  Population Tubulin-Different-Phenotype (%): 23%
  Total Cell Count: 124
[3]
  Population Apoptotic (%): 30%
  Population Fragmented Nuclei (%): 19%
  Population Healthy Nuclei (%): 66%
  Population Hoechst High Intensity Objects (%): 4%
  Population Membrane Permeable-Phenotype (%): 29%
  Population Mitochondria Different-Phenotype (%): 61%
  Population Mitotic Cells (%): 69%
  Population Normal (%): 95%
  Population Pyknosed Nuclei (%): 13%
  Population Tubulin-Different-Phenotype (%): 100%
  Total Cell Count: 173
[4]
  Population Apoptotic (%): 46%
  Population Fragmented Nuclei (%): 38%
  Population Healthy Nuclei (%): 51%
  Population Hoechst High Intensity Objects (%): 7%
  Population Membrane Permeable-Phenotype (%): 54%
  Population Mitochondria Different-Phenotype (%): 75%
  Population Mitotic Cells (%): 53%
  Population Normal (%): 92%
  Population Pyknosed Nuclei (%): 9%
  Total Cell Count: 142
[5]
  Population Apoptotic (%): 42%
  Population Fragmented Nuclei (%): 7%
  Population Healthy Nuclei (%): 83%
  Population Hoechst High Intensity Objects (%): 5%
  Population Membrane Permeable-Phenotype (%): 31%
  Population Mitochondria Different-Phenotype (%): 12%
  Population Mitotic Cells (%): 57%
  Population Normal (%): 94%
  Population Pyknosed Nuclei (%): 9%
  Population Tubulin-Different-Phenotype (%): 16%
  Total Cell Count: 211
[6]
  Population Apoptotic (%): 41%
  Population Healthy Nuclei (%): 81%
  Population Hoechst High Intensity Objects (%): 3%
  Population Membrane Permeable-Phenotype (%): 14%
  Population Mitochondria Different-Phenotype (%): 15%
  Population Mitotic Cells (%): 58%
  Population Normal (%): 96%
  Population Pyknosed Nuclei (%): 11%
  Total Cell Count: 157
[7]
  Population Apoptotic (%): 55%
  Population Fragmented Nuclei (%): 19%
  Population Healthy Nuclei (%): 50%
  Population Hoechst High Intensity Objects (%): 6%
  Population Membrane Permeable-Phenotype (%): 53%
  Population Mitochondria Different-Phenotype (%): 91%
  Population Mitotic Cells (%): 44%
  Population Normal (%): 93%
  Population Pyknosed Nuclei (%): 30%
  Total Cell Count: 174
[8]
  Population Apoptotic (%): 80%
  Population Fragmented Nuclei (%): 28%
  Population Healthy Nuclei (%): 38%
  Population Hoechst High Intensity Objects (%): 14%
  Population Membrane Permeable-Phenotype (%): 72%
  Population Mitochondria Different-Phenotype (%): 88%
  Population Mitotic Cells (%): 19%
  Population Normal (%): 85%
  Population Pyknosed Nuclei (%): 32%
  Population Tubulin-Different-Phenotype (%): 100%
  Total Cell Count: 130
